Reference: ChEMBL document CHEMBL5506039, “Discovery and Optimization of Tambjamines as a Novel Class of Antileishmanial Agents” (J Med Chem, 2024)
Activity calls are given as the source filed them. The calls are words filed in the database; no cut-off is given here.

How the values were obtained:
[1] = Cytotoxicity against mouse J774.A1 cells assessed as reduction in cell survival measured after 96 hrs by SYBR Green II dye based analysis; assay type: toxicity
Outline: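 Uninfected J774A.1 macrophages, 1 × 10⁴ cells/well in DMEM/10% HI-FBS, reattached 3 h, then exposed to compounds for 96 h. DNA content read after lysis with SYBR Green II (1:1000 in 1% Triton/PBS), 1 h dark at room temperature, fluorescence Ex 485/Em 535.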

[2] = tested on: Leishmania mexicana; experiment: (§1) Antileishmanial activity against Leishmania mexicana MNYC/BZ/62/M379 amastigotes expressing red-shifted firefly luciferase from integrated ribosomal (28S) RNA locus infected in mouse J774.A1 cells assessed as reduction in parasite survival measured after 96 hrs by luminescence based analysis; assay type: functional, organism-based; conditions: MNYC/BZ/62/M379, J774.A1, 96 h
Outline: (§2)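 J774A.1 macrophages infected with stationary-phase luciferase-expressing promastigotes at 10:1 parasites:macrophage, overnight at 37 °C, 5% CO₂. Non-internalized parasites washed off and 1 × 10⁴ cells/well replated in MEM/10% HI-FBS. Compounds in DMSO added as serial 3-fold dilutions (typically 10 μM–1 nM) for 96 h. Luciferase luminescence read; EC50 from log-transformed sigmoidal variable-slope fit. Mean ± SD of ≥2 independent experiments.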

[3] = tested on: Leishmania mexicana; experiment: as §1, with “as” for “as reduction in”, “survival at 0.1 uM” for “survival”, “analysis relative to control” for “analysis”; assay type: functional; conditions: MNYC/BZ/62/M379, J774.A1
[4] = Cytotoxicity against mouse J774.A1 cells assessed as cell survival at 0.1 uM measured after 96 hrs by SYBR Green II dye based analysis relative to control; assay type: toxicity; conditions: read-out: Survival
Outline: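 Uninfected J774A.1 mouse macrophages were plated at 1 × 10⁴ cells/well in DMEM with 10% heat-inactivated FBS and left 3 h at 37 °C to reattach. Compounds were added from DMSO, and analogues were screened at 0.1 μM. After 96 h at 37 °C in 5% CO₂, medium was removed. SYBR Green II (1:1000 in 1% Triton/PBS) was added for 1 h in the dark at room temperature, and fluorescence was read at Ex 485/Em 535 as a DNA-content measure of viability.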

[5] = tested on: Leishmania mexicana; experiment: Antileishmanial activity against Leishmania mexicana amastigotes expressing red-shifted firefly luciferase from integrated ribosomal (28S) RNA locus infected in female BALB/c mouse assessed as retardation of lesion progression by measuring reduction in footpad lesion at 40 mg/kg/day, po …; assay type: functional, organism-based; conditions: time 20-29 day
[6] = Metabolic stability in pre-warmed pooled human liver microsomes assessed as half life at 1 uM measured upto 60 mins by LC-MS analysis; assay type: ADME, Microsome
Outline: (§3)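 Compound at 1 μM final with 0.5 mg/mL pooled human or mouse liver microsomes, 1.3 mM NADP and 3.3 mM MgCl₂ in 100 mM potassium phosphate, pH 7.4. Reaction started with 1 U/mL G6PD at 37 °C with shaking.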

[7] = Therapeutic index, ratio of EC50 for mouse J774.A1 cells to EC50 for antileishmanial activity against Leishmania mexicana MNYC/BZ/62/M379 amastigotes expressing red-shifted firefly luciferase from integrated ribosomal (28S) RNA locus infected in mouse J774.A1 cells; assay type: toxicity, cell-based; conditions: read-out: TI
[8] = tested on: HepG2; experiment: Cytotoxicity against human HepG2 cells assessed as inhibition of cell growth incubated for 48 hrs by MTT assay; assay type: toxicity, cell-based
Outline: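 HepG2 cells, 2.5 × 10⁴/well in supplemented complete MEM, settled overnight at 37 °C, 5% CO₂. Compounds given as 11 duplicate 1.6-fold dilutions, 10 to 0.15 μg/mL, for 48 h. MTT added for 1 h in the dark at room temperature, formazan dissolved in acidified isopropanol, absorbance read. Triplicate runs; IC50 by sigmoidal variable-slope regression.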

[9] = tested on: Leishmania mexicana; experiment: Antileishmanial activity against Leishmania mexicana amastigotes expressing red-shifted firefly luciferase from integrated ribosomal (28S) RNA locus infected in female BALB/c mouse assessed as retardation of lesion progression by measuring reduction in luminescence signal over infected footpad at …; assay type: functional, organism-based; conditions: dose 40.0 mg/kg/day, route po, time 20-29 day
[10] = Cmax in male ICR-CD1 mouse liver at 40 mg/kg, po administered as single dose and measured upto 72 hrs; assay type: ADME, organism-based; conditions: in vivo
Outline: (§4)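 Oral (intragastric) single dose, formulated in 50% PEG-400:50% sterile water, given to male ICR-CD1 mice (23–28 g), three per time point. Terminal cardiac-puncture blood (heparinized) and liver taken at 0, 0.5, 1, 2, 4, 8, 24, 30, 48, 54 and 72 h. Plasma separated by centrifugation at 4 °C. Samples held at −80 °C before drug quantitation and PK parameter calculation.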

[11] = Metabolic stability in pre-warmed pooled mouse liver microsomes assessed as half life at 1 uM measured upto 60 mins by LC-MS analysis; assay type: ADME, Microsome; outline: as §3
[12] = Apparent elimination half life in male ICR-CD1 mouse plasma at 40 mg/kg, po administered as single dose and measured upto 72 hrs; assay type: ADME, organism-based; conditions: in vivo; outline: as §4
[13] = Mutagenicity in Salmonella typhimurium […] assessed as increase in revertant rate upto 10 uM incubated for 96 hrs in absence of S9 fraction by AMES test; assay type: toxicity; conditions: salmonella enterica subsp. enterica serovar typhimurium, s9, 96 h
Outline: (§5)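 96-well Ames format: overnight 37 °C cultures of TA98 and TA100 mixed with exposure medium, with or without S9. Compound tested up to 10 μM, plates incubated 96 h at 37 °C and positive wells over background scored visually. Positive controls were 2-aminoanthracene (with S9) and 4-nitroquinoline N-oxide plus 2-nitrofluorene (without S9).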

[14] = Extrapolated AUC in male ICR-CD1 mouse liver at 40 mg/kg, po administered as single dose and measured upto 72 hrs; assay type: ADME, organism-based; conditions: in vivo; outline: as §4
[15] = Mutagenicity in Salmonella typhimurium TA100 assessed as increase in revertant rate upto 10 uM incubated for 96 hrs in presence of S9 fraction by AMES test; assay type: toxicity, subcellular; conditions: salmonella enterica subsp. enterica serovar typhimurium, s9, 96 h; outline: as §5
[16] = Mutagenicity in Salmonella typhimurium […] assessed as increase in revertant rate upto 10 uM incubated for 96 hrs in presence of S9 fraction by AMES test; assay type: toxicity, subcellular; conditions: salmonella enterica subsp. enterica serovar typhimurium, s9, 96 h; outline: as §5
[17] = Extrapolated AUC in male ICR-CD1 mouse plasma at 40 mg/kg, po administered as single dose and measured upto 72 hrs; assay type: ADME, organism-based; conditions: in vivo; outline: as §4
[18] = Tmax in male ICR-CD1 mouse liver at 40 mg/kg, po administered as single dose and measured upto 72 hrs; assay type: ADME, organism-based; conditions: in vivo; outline: as §4
[19] = Mutagenicity in Salmonella typhimurium TA100 assessed as increase in revertant rate upto 10 uM incubated for 96 hrs in absence of S9 fraction by AMES test; assay type: toxicity; conditions: salmonella enterica subsp. enterica serovar typhimurium, s9, 96 h; outline: as §5
[20] = AUC (0 to infinity) in male ICR-CD1 mouse liver at 40 mg/kg, po administered as single dose and measured upto 72 hrs; assay type: ADME, organism-based; conditions: in vivo; outline: as §4
[21] = Tmax in male ICR-CD1 mouse plasma at 40 mg/kg, po administered as single dose and measured upto 72 hrs; assay type: ADME, organism-based; conditions: in vivo; outline: as §4
[22] = Apparent elimination half life in male ICR-CD1 mouse liver at 40 mg/kg, po administered as single dose and measured upto 72 hrs; assay type: ADME, organism-based; conditions: in vivo; outline: as §4
[23] = AUC (0 to last) in male ICR-CD1 mouse plasma at 40 mg/kg, po administered as single dose and measured upto 72 hrs; assay type: ADME, organism-based; conditions: in vivo; outline: as §4
[24] = AUC (0 to last) in male ICR-CD1 mouse liver at 40 mg/kg, po administered as single dose and measured upto 72 hrs; assay type: ADME, organism-based; conditions: in vivo; outline: as §4
[25] = Cmax in male ICR-CD1 mouse plasma at 40 mg/kg, po administered as single dose and measured upto 72 hrs; assay type: ADME, organism-based; conditions: in vivo; outline: as §4
[26] = tested on: Leishmania mexicana; experiment: as §1, with “inhibition of” for “reduction in”, “growth at 0.1 uM” for “survival”, “analysis relative to control” for “analysis”; assay type: functional; conditions: MNYC/BZ/62/M379, J774.A1, read-out: INH
[27] = AUC (0 to infinity) in male ICR-CD1 mouse plasma at 40 mg/kg, po administered as single dose and measured upto 72 hrs; assay type: ADME, organism-based; conditions: in vivo; outline: as §4
[28] = tested on: Leishmania donovani; experiment: Antileishmanial activity against Leishmania donovani amastigotes expressing red-shifted firefly luciferase from integrated ribosomal (28S) RNA locus infected in mouse J774.A1 cells assessed as reduction in parasite growth measured after 96 hrs by luminescence based analysis; assay type: functional, organism-based; conditions: J774.A1, 96 h; outline: as §2
[29] = Therapeutic index, ratio of IC50 for human HepG2 cells to EC50 for antileishmanial activity against Leishmania donovani amastigotes expressing red-shifted firefly luciferase from integrated ribosomal (28S) RNA locus infected in mouse J774.A1 cells; assay type: toxicity, cell-based; conditions: read-out: TI
Outline: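 TI computed as HepG2 IC50 divided by L. donovani EC50. HepG2: MTT assay with 48 h exposure to 10–0.15 μg/mL (1.6-fold dilutions), triplicates, sigmoidal variable-slope fit. Amastigotes: J774A.1 macrophages infected with RS-luciferase promastigotes at 10:1, washed after 24 h, then 96 h compound exposure (3-fold dilutions, 10 μM–1 nM) in MEM/10% HI-FBS at 37 °C, 5% CO₂; luciferase readout.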

| SMILES | EC50 at 96 h [1] [nM] | EC50 [2] [nM] | survival at 0.1 µM [3] [%] | viability at 96 h, 0.1 µM [4] [%] | half-life at 1 µM [6] [h] | selectivity ratio [7] | IC50 [8] [nM] | half-life at 1 µM [11] [h] | percent inhibition of parasite growth at 0.1 µM [26] [%] | other results |
| --- | --- | --- | --- | --- | --- | --- | --- | --- | --- | --- |
| C(/NC1CCCCC1)=C1/N=C(c2ccc[nH]2)C2=C1CCCC2.Cl | 2930 | 130 | 40.9 | 60.3 | 0.445 | 23 | 8210 | – | – | Activity [5]: Active; Activity [9]: Active |
| CCc1ccc(C2=N/C(=C\NC3CCCCCC3)C(C)=C2C)[nH]1.Cl | 1140 | 40.9 | 3.7 | 71.2 | > 1 | 28 | 2990 | > 1 | > 96 | Cmax [10]: 3667 ng/mL; betat1/2(app) [12]: > 72 h; Activity [13]: Non-Toxic; %AUCextra [14]: 0.262%; Activity [15]: Non-Toxic; Activity [16]: Non-Toxic; %AUCextra [17]: 98.8%; Tmax [18]: 2 h; Activity [5]: Active; Activity [19]: Non-Toxic; AUC [20]: 23043 ng·h/mL; Tmax [21]: 0 h; betat1/2(app) [22]: > 36 h; AUClast [23]: 2421 ng·h/mL; AUClast [24]: 22982 ng·h/mL; Cmax [25]: 35 ng/mL; Activity [9]: Active; AUC [27]: 206250 ng·h/mL |
| CC1=C(C)/C(=C/NC2CCCCCCC2)N=C1c1ccc[nH]1 | – | – | 33.5 | 43.5 | – | – | – | – | < 80 | – |
| COC1=CC(c2ccc[nH]2)=N/C1=C\NC1CCCCCC1.Cl | 550 | 32.5 | 4.84 | 99.6 | 0.868 | 17 | – | – | > 95 | EC50 [28]: 139 nM; selectivity ratio [29]: 73 |
| CCc1ccc(C2=N/C(=C\NC3CCCCCCC3)C(C)=C2C)[nH]1.Cl | 573 | 31.4 | 1.3 | 53.6 | > 1 | 18 | – | > 1 | > 96 | – |
| CC1=C(C)/C(=C/NC2CCCCCC2)N=C1c1ccc[nH]1.Cl | 908 | 55 | 18.2 | 62.8 | 0.752 | 16 | 21300 | – | < 80 | EC50 [28]: 79.5 nM; selectivity ratio [29]: 268 |
| CCC1=CC(c2ccc[nH]2)=N/C1=C\NC1CCCCCC1 | – | – | 42.1 | 88.7 | – | – | – | – | ~60 | – |
| CCC1=C(CC)/C(=C/N[C@H]2CC[C@H](C)CC2)N=C1c1ccc[nH]1.Cl | 1420 | 73.3 | 17.1 | 87.8 | 0.388 | 19 | 15900 | – | – | Activity [5]: Active; Activity [9]: Active |
| COC1=CC(c2ccc(Cc3ccc(OC)cc3)[nH]2)=N/C1=C\Nc1ccc(Cl)cc1 | – | – | 93.5 | 101 | – | – | – | – | ~7 | – |
| COC1=CC(c2ccc[nH]2)=N/C1=C\Nc1ccc(Cl)c(OC)c1.Cl | – | – | 77.6 | 57.3 | > 1 | – | – | > 1 | ~22 | – |
| CC1=CC(c2ccc[nH]2)=N/C1=C\NC1CCCCCC1 | – | – | 26.3 | 88.4 | – | – | – | – | ~75 | – |
| CC1=C(C)/C(=C/NC2CCCCCC2)N=C1c1ccc(CC(C)C)[nH]1.Cl | 1240 | 44.3 | 2.3 | 74.5 | > 1 | 28 | – | > 1 | > 96 | – |
| Cl.FC(F)(F)Oc1ccc(C2=CC(c3ccc[nH]3)=N/C2=C\NC23CC4CC(CC(C4)C2)C3)cc1 | 908 | 90.5 | 39 | 70.6 | > 1 | 10 | 85500 | > 1 | – | EC50 [28]: 398 nM; selectivity ratio [29]: 215 |
| COC1=CC(c2ccc[nH]2)=N/C1=C\Nc1ccc(F)c(OC)c1.Cl | – | – | 98.3 | 58.7 | > 1 | – | – | – | ~2 | – |
